Data set [1] relates to Staphylococcus aureus. The experiment in a line: Antibacterial activity against vancomycin-resistant Staphylococcus aureus 12 after 18 to 20 hrs by CLSI-based broth microdilution assay. The class given is functional. Summed up:
(§1)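 Broth microdilution per CLSI. Strains grown aerobically overnight on tryptone soy agar at 37 °C, adjusted to 0.5 McFarland, then diluted in cation-adjusted Mueller-Hinton broth to about 5 × 10^5 CFU/mL. Compounds (10 mg/mL DMSO stocks) serially diluted. Incubated aerobically at 37 °C for 18-20 h. MIC is the lowest concentration with no visible growth.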
On the technique in general: In broth dilution the organism is exposed to a series of concentrations in liquid medium.

Data set [2] has as its system Acinetobacter baumannii. The data set can be described thus: Bactericidal activity against Acinetobacter baumannii ATCC 19606. The class given is functional. Particulars: ATCC 19606 = CIP 70.34 = JCM 6841.
Data set [3] in a line: Volume of drug distribution in Sprague-Dawley rat at 50 mg/kg, po administered via gavage measured over 12 hrs by LC-MS/MS analysis. Conditions: in vivo. In kind it is ADME, organism-based. The essentials:
(§2)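 Three male naïve Sprague-Dawley rats received a single oral gavage dose of 50 mg/kg in 2% ethanol/48% PEG 400/50% water. Blood was collected into EDTA-K2 tubes over 12 h after dosing. Plasma was protein-precipitated with acetonitrile and compound concentration quantified by LC/MS/MS.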

For data set [4], the system named is Staphylococcus aureus. The experiment in a line: Bactericidal activity against methicilline-sensitive Staphylococcus aureus NRS-107 incubated for 18 to 20 hrs followed by replating on tryptic soy agar plate and further incubated for 18 to 24 hrs by CLSI-based broth microdilution assay. The class given is functional. Summed up:
(§3)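 MBC: after the broth microdilution MIC (CAMHB, ~5 × 10^5 CFU/mL, 37 °C, 18-20 h), 4 µL from wells without growth plated onto tryptic soy agar. Plates incubated 37 °C for 18-20 h. MBC is the lowest concentration giving 99.9% reduction in growth.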

For data set [5], the system named is Staphylococcus aureus. The data set can be described thus: Bactericidal activity against methicilline-resistant Staphylococcus aureus NRS123 USA400 incubated for 18 to 20 hrs followed by replating on tryptic soy agar plate and further incubated for 18 to 24 hrs by CLSI-based broth microdilution assay. In kind it is functional. The essentials: as §3
A short description of data set [6]: Clearance in Sprague-Dawley rat at 50 mg/kg, po administered via gavage after 12 hrs by LC-MS/MS analysis. In kind it is ADME, organism-based. Conditions: in vivo. The essentials:
as §2

The subject of data set [7] is Streptococcus pneumoniae. The data set can be described thus: Bactericidal activity against cephalosporin-resistant Streptococcus pneumoniae ATCC 51916 incubated for 18 to 20 hrs followed by replating on tryptic soy agar plate and further incubated for 18 to 24 hrs by CLSI-based broth microdilution assay. The class given is functional. The essentials:
as §3

Data set [8] concerns Escherichia coli. The data set can be described thus: Antibacterial activity against Escherichia coli BW25113. The class given is functional.
Data set [9] concerns Staphylococcus aureus. The experiment in a line: Antibacterial activity against methicilline-resistant Staphylococcus aureus NRS384 USA300 after 18 to 20 hrs by CLSI-based broth microdilution assay. In kind it is functional. Summed up: as §1
Data set [10] concerns Staphylococcus aureus. The experiment in a line: Bactericidal activity against methicilline-resistant Staphylococcus aureus NRS385 USA500 incubated for 18 to 20 hrs followed by replating on tryptic soy agar plate and further incubated for 18 to 24 hrs by CLSI-based broth microdilution assay. In kind it is functional. The essentials: as §3
The test system of data set [11] is HaCaT. The data set can be described thus: Cytotoxicity against human HaCaT cells up to 64 ug/ml after 2 hrs by MTS assay. In kind it is cell-based. For orientation: Formazan colour is commonly taken as a measure of viable cells.
Data set [12] deals with Staphylococcus aureus. The experiment in a line: Antibacterial activity against methicilline-resistant Staphylococcus aureus NRS123 USA400 after 18 to 20 hrs by CLSI-based broth microdilution assay. The class given is functional. The essentials:
as §1

In data set [13] the test system is Pseudomonas aeruginosa. The data set can be described thus: Bactericidal activity against Pseudomonas aeruginosa ATCC 15442. The class given is functional.
Data set [14] relates to Enterococcus faecium. The data set can be described thus: Antibacterial activity against vancomycin-resistant Enterococcus faecium ATCC 700221 after 18 to 20 hrs by CLSI-based broth microdilution assay. In kind it is functional. The essentials: as §1
The test system of data set [15] is Enterococcus faecalis. The data set can be described thus: Antibacterial activity against vancomycin-resistant Enterococcus faecalis ATCC 51299 after 18 to 20 hrs by CLSI-based broth microdilution assay. In kind it is functional. The essentials: as §1
Data set [16] in a line: Tmax in Sprague-Dawley rat at 50 mg/kg, po administered via gavage measured over 12 hrs by LC-MS/MS analysis. In kind it is ADME, organism-based. Particulars: in vivo. Summed up: as §2
The nature of data set [17]: Cmax in Sprague-Dawley rat at 50 mg/kg, po administered via gavage measured after 90 mins by LC-MS/MS analysis. In kind it is ADME, organism-based. Also on record: dose 50 mg/kg, route oral. Conditions: in vivo. The essentials:
as §2

Data set [18] deals with Listeria monocytogenes. The data set can be described thus: Bactericidal activity against Listeria monocytogenes ATCC 19111 incubated for 18 to 20 hrs followed by replating on tryptic soy agar plate and further incubated for 18 to 24 hrs by CLSI-based broth microdilution assay. The class given is functional.
The subject of data set [19] is Staphylococcus aureus. The data set can be described thus: Antibacterial activity against intracellular methicillin resistant Staphylococcus aureus USA400 infected in mouse J774 cells assessed as reduction in intracellular bacterial cells at 2 times MIC concentration incubated for 24 hrs followed by re-plating on TSA plate for 18 to 22 hrs by serial dilution method relative to control. The class given is functional. The essentials:
(§4)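 J774 murine macrophages in DMEM + 10% FBS, 37 °C, 5% CO2, infected with MRSA USA400 at MOI ~10:1 for 1 h. Washed with gentamicin 100 µg/mL to kill extracellular bacteria. […] Cells lysed with 0.1% Triton-X, serially diluted in PBS, plated on TSA for 18-22 h, CFU counted. One-way ANOVA with Dunnett's test.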

In data set [20] the test system is J774. The data set can be described thus: Cytotoxicity against mouse J774 cells after 24 hrs by MTS assay. The class given is cell-based. Conditions: j774, 24 h. Summed up: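 J774 murine macrophages were incubated with compound for 24 h, then given MTS reagent for 4 h. Absorbance was read at OD490.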
Data set [21] deals with Enterococcus faecium. The data set can be described thus: Bactericidal activity against vancomycin-resistant Enterococcus faecium ATCC 700221 incubated for 18 to 20 hrs followed by replating on tryptic soy agar plate and further incubated for 18 to 24 hrs by CLSI-based broth microdilution assay. The class given is functional. Summed up:
as §3

In data set [22] the test system is Staphylococcus aureus. The data set can be described thus: Antibacterial activity against methicillin-resistant Staphylococcus aureus NRS384 USA300 after 18 to 20 hrs by broth microdilution assay. In kind it is functional. The essentials:
as §1

Data set [23] relates to Staphylococcus aureus. The experiment in a line: Antibacterial activity against methicilline-resistant Staphylococcus aureus NRS386 USA700 after 18 to 20 hrs by CLSI-based broth microdilution assay. The class given is functional. The essentials: as §1
Data set [24] relates to Staphylococcus aureus. The experiment in a line: Antibacterial activity against intracellular methicillin resistant Staphylococcus aureus USA400 infected in mouse J774 cells assessed as log10 reduction in intracellular bacterial cells at 2 times MIC concentration incubated for 24 hrs followed by re-plating on TSA plate for 18 to 22 hrs by serial dilution method. The class given is functional. Summed up: as §4

Data set [25] concerns Caco-2. The data set can be described thus: Cytotoxicity against human Caco2 cells up to 64 ug/ml after 2 hrs by MTS assay. The class given is cell-based. Conditions: caco-2, 2 h.
A short description of data set [26]: Half life in Sprague-Dawley rat at 50 mg/kg, po administered via gavage measured over 12 hrs by LC-MS/MS analysis. The class given is ADME, organism-based. Conditions: in vivo. The essentials:
as §2

The test system of data set [27] is Caco-2. The experiment in a line: Cytotoxicity against human Caco2 cells up to 32 ug/ml after 2 hrs by MTS assay. In kind it is cell-based. Conditions: caco-2, 2 h.
Data set [28] has as its system HaCaT. The experiment in a line: Cytotoxicity against human HaCaT cells up to 32 ug/ml after 2 hrs by MTS assay. The class given is cell-based.

Data on 2 molecules can be found in ChEMBL document CHEMBL4406834, “Phenylthiazoles with nitrogenous side chain: An approach to overcome molecular obesity” (Eur J Med Chem, 2019).

Each structure is given as a SMILES string. In brackets after ≈: the same amount, converted by molar mass. A value given as a limit tells only on which side of the number the result lay.

As a reminder, the MIC is the least concentration at which growth counts as inhibited. Read a high MIC as a need for much substance. Broadly, the MBC is the smallest concentration meeting the test's criterion for killing. Read a high MBC as less potent killing. For orientation: CL/F means clearance divided by bioavailability, as obtained after extravascular dosing. The term Tmax denotes the time from dosing to the highest level. A word on the Cmax: it is the peak of the concentration-time curve. As usually defined, the half-life is the time needed for the level to fall by half in the phase considered.

In the case of `C/C(=N\NC(=N)N)c1sc(-c2ccc(N3CCCCC3)cc2)nc1C`, the minimum inhibitory concentration (MIC) in [1] turned out to be 4 µg/mL (≈ 11.2 µM); in data set [8], 32 µg/mL (≈ 89.8 µM); in data set [9] it was 4 µg/mL (≈ 11.2 µM); in [12] it was 8 µg/mL (≈ 22.4 µM); in data set [14], 8 µg/mL (≈ 22.4 µM); in data set [15], 16 µg/mL (≈ 44.9 µM). Moreover, the MIC in data set [22] and in data set [23] was 4 µg/mL (≈ 11.2 µM) throughout. Further, the MBC in data set [2] was 64 µg/mL (≈ 180 µM); in [4] it was 8 µg/mL (≈ 22.4 µM); in [5], 16 µg/mL (≈ 44.9 µM); in data set [7], 16 µg/mL (≈ 44.9 µM); in [10], 32 µg/mL (≈ 89.8 µM); in data set [13] it was over 64 µg/mL. The minimum bactericidal concentration (MBC) in data set [18] was 16 µg/mL (≈ 44.9 µM); in data set [21], 32 µg/mL (≈ 89.8 µM). In data set [3], this molecule displayed a Vd of 4.42 L. In data set [6], this molecule showed an apparent clearance CL/F of 12.7 mL/min. The Activity entry in data set [11] was “Non-Toxic”; in data set [20], “Non-Toxic”; in [24] it was 1.18 log10CFU/ml; in data set [25], “Non-Toxic”. In data set [16], the Tmax came out at 1.3 h. For the same molecule, the Cmax in data set [17] lay in the range of 9700 to 10000 ng/mL. Besides, in data set [19], the “inhibition (INH)” value came to 93.2%. In [26], this molecule had a half-life of 4 h.
For `C/C(=N\NC(=N)N)c1sc(-c2ccc(N3CCCC(C)C3)cc2)nc1C` (centres undefined), the MIC is 8 µg/mL (≈ 21.6 µM) in data set [1]; 32 µg/mL (≈ 86.4 µM) in data set [8]; 4 µg/mL (≈ 10.8 µM) in data set [9]; 8 µg/mL (≈ 21.6 µM) in data set [12]; 4 µg/mL (≈ 10.8 µM) in data set [14]; 8 µg/mL (≈ 21.6 µM) in data set [15]. Moreover, the figures for the MIC in data set [22] and in data set [23] were 4 µg/mL (≈ 10.8 µM) and 8 µg/mL (≈ 21.6 µM), respectively. Further, the minimum bactericidal concentration (MBC) was 32 µg/mL (≈ 86.4 µM) in [2]; 16 µg/mL (≈ 43.2 µM) in [4]; 16 µg/mL (≈ 43.2 µM) in data set [5]; 16 µg/mL (≈ 43.2 µM) in [7]; 16 µg/mL (≈ 43.2 µM) in [10]; over 64 µg/mL in data set [13]. Besides, the MBC in [18] was 8 µg/mL (≈ 21.6 µM); in [21], 32 µg/mL (≈ 86.4 µM). Further, the Activity result in data set [27] and in [28] was “Non-Toxic” in each case.
